ChEMBL document CHEMBL1125823, “2-Phenylindole-linked [2-(aminoalkyl)pyridine]dichloroplatinum(II): complexes with a selective action on estrogen receptor positive mammary tumors” (1991)

What was measured:
[1] = test system: MCF7; assay: Effect on Estrogen receptor positive MCF-7 human breast cancer cell proliferation at 5x10E-6M (control = 66.9+/-7.0); format: functional
Outline: (§1)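 MCF-7 cells were kept in MEM with 5% charcoal-treated newborn calf serum and phenol red for 2 weeks, then about 2×10^4 cells were plated per well. Compounds in 0.1% DMF were added 2 days later and renewed on day 4; DMF alone served as control. Coulter cell counts were taken on day 5; mean of six dishes ± SD; % T/C.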

[2] = test system: MCF7; assay: Effect on [3H]thymidine incorporation into estrogen receptor positive MCF-7 human breast cancer cells at 1*10^-6 M (control = 28.2+/-3.0); format: functional
Outline: (§2)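 MCF-7 cells were grown in MEM with charcoal-treated 5% newborn calf serum and phenol red, then treated with compounds in 0.1% DMF (renewed on day 4) alongside DMF controls. They were labeled 3 days later with 1 µCi [³H]thymidine per well for 2 h, and incorporated radioactivity per dish was measured; mean of six dishes ± SD; % T/C.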

[3] = test system: MCF7; assay: Effect on Estrogen receptor positive MCF-7 human breast cancer cell proliferation at 1x10E-6M (control = 66.9+/-7.0); format: functional; outline: as §1
[4] = test system: MCF7; assay: Effect on [3H]thymidine incorporation into estrogen receptor positive MCF-7 human breast cancer cells at 5x10E-6M; format: functional
Outline: (§3)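 MCF-7 cells in improved MEM with glutamine, gentamycin and 5% newborn calf serum, switched to charcoal-treated serum two weeks ahead; phenol red present; 37 °C, 5% CO2. About 2×10^4 cells plated per well; compound in 0.1% DMF added 2 days later, renewed on day 4; labelled 3 days later with 1 μCi [3H]thymidine per well for 2 h; cpm/dish, mean of six dishes ± SD.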

[5] = test system: MCF7; assay: Effect on Estrogen receptor positive MCF-7 human breast cancer cell proliferation at 5x10E-6M; format: functional; outline: as §1
[6] = test system: MCF7; assay: Effect on [3H]thymidine incorporation into estrogen receptor positive MCF-7 human breast cancer cells at 1x10E-6M; format: functional; outline: as §2
[7] = test system: MCF7; assay: Effect on [3H]thymidine incorporation into estrogen receptor positive MCF-7 human breast cancer cells at 5x10E-6M (control = 28.2+/-3.0); format: functional; outline: as §3
[8] = test system: MCF7; assay: Effect on Estrogen receptor positive MCF-7 human breast cancer cell proliferation at 1x10E-6M; format: functional; outline: as §1
[9] = target: T1, Estrogen receptor (Mus musculus) (UniProt O08537+P19785); assay: Anti-uterotrophic effect in mice as relative uterine weight(mg) at 250 ug; format: functional
Outline: (§4)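 Immature mice received the compound sc per animal on three consecutive days, alone or with 0.4 µg estrone per animal per day. Uteri were taken 24 h after the last injection, Bouin-fixed, dried at 100 °C for 24 h and weighed. Relative uterus weight = dry weight (mg)/body weight (g) × 100; mean of 6-10 animals ± SD; Mann-Whitney U test.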
Target sequence in this assay (P19785 whole entry, looked up, chain 1 of 2): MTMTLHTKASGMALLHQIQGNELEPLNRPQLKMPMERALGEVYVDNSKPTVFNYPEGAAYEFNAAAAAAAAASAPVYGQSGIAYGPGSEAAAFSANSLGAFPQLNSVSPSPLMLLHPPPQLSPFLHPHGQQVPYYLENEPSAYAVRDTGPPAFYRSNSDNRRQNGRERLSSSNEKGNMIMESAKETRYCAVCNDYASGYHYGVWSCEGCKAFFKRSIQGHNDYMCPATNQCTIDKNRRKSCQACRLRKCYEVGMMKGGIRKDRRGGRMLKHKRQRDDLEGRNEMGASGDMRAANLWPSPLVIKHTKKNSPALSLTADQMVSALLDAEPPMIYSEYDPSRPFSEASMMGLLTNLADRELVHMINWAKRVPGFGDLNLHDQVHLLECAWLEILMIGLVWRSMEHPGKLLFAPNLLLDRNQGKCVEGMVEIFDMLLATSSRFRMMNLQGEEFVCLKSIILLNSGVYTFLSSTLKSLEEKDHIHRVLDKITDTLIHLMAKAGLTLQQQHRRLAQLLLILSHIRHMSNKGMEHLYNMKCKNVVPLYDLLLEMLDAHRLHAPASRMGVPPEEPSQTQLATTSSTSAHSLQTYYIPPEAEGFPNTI
Target sequence in this assay (O08537 whole entry, looked up, chain 2 of 2): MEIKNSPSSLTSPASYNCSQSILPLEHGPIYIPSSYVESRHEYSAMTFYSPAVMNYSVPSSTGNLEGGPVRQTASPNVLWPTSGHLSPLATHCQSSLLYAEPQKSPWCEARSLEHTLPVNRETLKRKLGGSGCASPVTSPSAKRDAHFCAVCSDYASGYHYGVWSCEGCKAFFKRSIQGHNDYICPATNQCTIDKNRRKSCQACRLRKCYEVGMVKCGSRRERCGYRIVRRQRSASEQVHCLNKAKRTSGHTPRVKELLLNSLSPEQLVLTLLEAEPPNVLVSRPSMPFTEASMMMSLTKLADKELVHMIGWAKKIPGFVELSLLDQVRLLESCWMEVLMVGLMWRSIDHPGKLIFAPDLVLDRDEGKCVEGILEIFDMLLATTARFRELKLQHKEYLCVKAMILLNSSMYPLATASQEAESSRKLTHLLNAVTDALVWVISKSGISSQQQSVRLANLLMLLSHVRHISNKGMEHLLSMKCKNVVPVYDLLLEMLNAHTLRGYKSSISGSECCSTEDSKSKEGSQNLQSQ

[10] = target: T1, Estrogen receptor (Mus musculus); assay: Uterotrophic effect in mice as relative uterine weight(mg) at 25 ug (control = 12.3+/-3.7); format: functional, tissue-based
Outline: (§5)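 Immature mice dosed sc per animal on three consecutive days; vehicle controls. Killed and weighed 24 h after last injection; uteri fixed in Bouin solution 2 h, washed with alcoholic LiCl, dried at 100 °C for 24 h. Relative uterus weight = uterine dry weight (mg)/body weight (g) × 100; mean of 6-10 animals ± SD.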
Target sequence in this assay (P19785 whole entry, looked up, chain 1 of 2): as the sequence (P19785 whole entry, looked up, chain 1 of 2) above
Target sequence in this assay (O08537 whole entry, looked up, chain 2 of 2): as the sequence (O08537 whole entry, looked up, chain 2 of 2) above

[11] = target: T1, Estrogen receptor (Mus musculus); assay: Uterotrophic effect in mice as relative uterine weight(mg) at 250 ug (control = 12.3+/-3.7); format: functional, tissue-based; outline: as §5
Target sequence in this assay (P19785 whole entry, looked up, chain 1 of 2): as the sequence (P19785 whole entry, looked up, chain 1 of 2) above
Target sequence in this assay (O08537 whole entry, looked up, chain 2 of 2): as the sequence (O08537 whole entry, looked up, chain 2 of 2) above

[12] = target: T1, Estrogen receptor (Mus musculus); assay: Anti-uterotrophic effect in hormone-dependent transplant MXT bearing mice as relative uterine weight in treated and control mice at 10 mg (control=100+/-30); format: functional
Target sequence in this assay (P19785 whole entry, looked up, chain 1 of 2): as the sequence (P19785 whole entry, looked up, chain 1 of 2) above
Target sequence in this assay (O08537 whole entry, looked up, chain 2 of 2): as the sequence (O08537 whole entry, looked up, chain 2 of 2) above

[13] = target: T1, Estrogen receptor (Mus musculus); assay: Uterotrophic effect in mice as relative uterine weight(mg) at 250 ug (control = 12.4+/-3.7); format: functional, tissue-based; outline: as §5
Target sequence in this assay (P19785 whole entry, looked up, chain 1 of 2): as the sequence (P19785 whole entry, looked up, chain 1 of 2) above
Target sequence in this assay (O08537 whole entry, looked up, chain 2 of 2): as the sequence (O08537 whole entry, looked up, chain 2 of 2) above

[14] = organism: Mus musculus; assay: Anti-tumor activity in hormone-dependent transplant MXT mammary tumor bearing mice at 10 mg (control=534+/-652); format: functional, organism-based
[15] = test system: MCF7; assay: Effect on [3H]thymidine incorporation into estrogen receptor positive MCF-7 human breast cancer cells at 1x10E-6M (control = 7.7+/-0.8); format: functional; outline: as §2
[16] = organism: Mus musculus; assay: Relative tumor weight in treated compared to control mice bearing hormone-dependent transplanted MXT mammary tumors at 10 mg; format: functional, organism-based
[17] = test system: MCF7; assay: Effect on Estrogen receptor positive MCF-7 human breast cancer cell proliferation at 5x10E-6M (control = 22.3+/-3.3); format: functional; outline: as §1
[18] = organism: Mus musculus; assay: Anti-tumor activity in hormone-dependent transplant MXT mammary tumor bearing mice at 20 mg (control=534+/-652); format: functional, organism-based
[19] = test system: MCF7; assay: Effect on Estrogen receptor positive MCF-7 human breast cancer cell proliferation at 1x10E-6M (control = 22.3+/-3.3); format: functional; outline: as §1
[20] = target: T1, Estrogen receptor (Mus musculus); assay: Uterotrophic effect in mice as relative uterine weight(mg) at 25 ug (control = 12.4+/-3.7); format: functional, tissue-based; outline: as §5
Target sequence in this assay (P19785 whole entry, looked up, chain 1 of 2): as the sequence (P19785 whole entry, looked up, chain 1 of 2) above
Target sequence in this assay (O08537 whole entry, looked up, chain 2 of 2): as the sequence (O08537 whole entry, looked up, chain 2 of 2) above

[21] = target: T1, Estrogen receptor (Mus musculus); assay: Anti-uterotrophic effect in hormone-dependent transplant MXT bearing mice as relative uterine weight in treated and control mice at 20 mg (control=100+/-30); format: functional
[22] = test system: MCF7; assay: Effect on [3H]thymidine incorporation into estrogen receptor positive MCF-7 human breast cancer cells at 5x10E-6M (control = 7.7+/-0.8); format: functional; outline: as §3
[23] = organism: Mus musculus; assay: Relative tumor weight in treated compared to control mice bearing hormone-dependent transplanted MXT mammary tumors at 20 mg; format: functional, organism-based
[24] = target: T1, Estrogen receptor (Mus musculus); assay: Anti-uterotrophic effect in hormone-dependent transplant MXT bearing mice as relative uterine weight in treated and control mice at 20 mg (control=100+/-24); format: functional
[25] = target: T1, Estrogen receptor (Mus musculus); assay: Uterotrophic effect in mice as relative uterine weight(mg) at 250 ug (control = […]+/-1.7); format: functional, tissue-based
[26] = organism: Mus musculus; assay: Anti-tumor activity in hormone-dependent transplant MXT mammary tumor bearing mice at 20 mg (control=388+/-269); format: functional, organism-based
[27] = target: T1, Estrogen receptor (Mus musculus); assay: Uterotrophic effect in mice as relative uterine weight(mg) at 25 ug (control = […]+/-1.7); format: functional, tissue-based
[28] = organism: Mus musculus; assay: Anti-tumor activity in hormone-dependent transplant MXT mammary tumor bearing mice at 1.5 mg (control=534+/-652); format: functional, organism-based
[29] = target: T1, Estrogen receptor (Mus musculus); assay: Anti-uterotrophic effect in hormone-dependent transplant MXT bearing mice as relative uterine weight in treated and control mice at 1.5 mg; format: functional
[30] = organism: Mus musculus; assay: Relative tumor weight in treated compared to control mice bearing hormone-dependent transplanted MXT mammary tumors at 1.5 mg; format: functional, organism-based
[31] = target: T1, Estrogen receptor (Mus musculus); assay: Uterotrophic effect in mice as relative uterine weight(mg) at 15 ug (control = 14.6+/-2.7); format: functional, tissue-based; outline: as §5
Target sequence in this assay (O08537 whole entry, looked up): as the sequence (O08537 whole entry, looked up, chain 2 of 2) above
Target sequence in this assay (P19785 whole entry, looked up): as the sequence (P19785 whole entry, looked up, chain 1 of 2) above

[32] = target: T1, Estrogen receptor (Mus musculus); assay: Percent inhibition of estrone stimulated uterotrophic effect in mice at 150 ug; format: functional
Outline: (§6)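 Immature mice given test compound per animal sc on three consecutive days together with 0.4 μg estrone/animal/day. Killed 24 h after last injection; uteri fixed in Bouin, dried 100 °C 24 h and weighed. Inhibition = 100 − [(W_S,T − W_V)/(W_S − W_V) × 100] using relative uterus weights; 6-10 animals; Wilcoxon-Mann-Whitney U test.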
Target sequence in this assay (O08537 whole entry, looked up): as the sequence (O08537 whole entry, looked up, chain 2 of 2) above
Target sequence in this assay (P19785 whole entry, looked up): as the sequence (P19785 whole entry, looked up, chain 1 of 2) above

[33] = test system: MCF7; assay: Effect on Estrogen receptor positive MCF-7 human breast cancer cell proliferation at 1x10E-6M (control = 62.3+/-8.8); format: functional; outline: as §1
[34] = target: T1, Estrogen receptor (Mus musculus); assay: Percent inhibition of estrone stimulated uterotrophic effect in mice at 15 ug; format: functional; outline: as §6
Target sequence in this assay (O08537 whole entry, looked up): as the sequence (O08537 whole entry, looked up, chain 2 of 2) above
Target sequence in this assay (P19785 whole entry, looked up): as the sequence (P19785 whole entry, looked up, chain 1 of 2) above

[35] = target: T1, Estrogen receptor (Mus musculus); assay: Anti-uterotrophic effect in mice as relative uterine weight(mg) at 150 ug; format: functional; outline: as §4
Target sequence in this assay (O08537 whole entry, looked up): as the sequence (O08537 whole entry, looked up, chain 2 of 2) above
Target sequence in this assay (P19785 whole entry, looked up): as the sequence (P19785 whole entry, looked up, chain 1 of 2) above

[36] = test system: MCF7; assay: Effect on Estrogen receptor positive MCF-7 human breast cancer cell proliferation at 5x10E-6M (control = 62.3+/-8.8); format: functional; outline: as §1
[37] = target: T1, Estrogen receptor (Mus musculus); assay: Anti-uterotrophic effect in mice as relative uterine weight(mg) at 15 ug; format: functional; outline: as §4
Target sequence in this assay (O08537 whole entry, looked up): as the sequence (O08537 whole entry, looked up, chain 2 of 2) above
Target sequence in this assay (P19785 whole entry, looked up): as the sequence (P19785 whole entry, looked up, chain 1 of 2) above

[38] = test system: MCF7; assay: Effect on [3H]thymidine incorporation into estrogen receptor positive MCF-7 human breast cancer cells at 1x10E-6M (control = 43.4+/-1.8); format: functional; outline: as §2
[39] = test system: MCF7; assay: Effect on [3H]thymidine incorporation into estrogen receptor positive MCF-7 human breast cancer cells at 5x10E-6M (control = 43.4+/-1.8); format: functional; outline: as §3
[40] = target: T1, Estrogen receptor (Mus musculus); assay: Uterotrophic effect in mice as relative uterine weight(mg) at 150 ug (control = 14.6+/-2.7); format: functional, tissue-based; outline: as §5
Target sequence in this assay (O08537 whole entry, looked up): as the sequence (O08537 whole entry, looked up, chain 2 of 2) above
Target sequence in this assay (P19785 whole entry, looked up): as the sequence (P19785 whole entry, looked up, chain 1 of 2) above

“[5-hydroxy-3-methyl-2-(4-hydroxyphenyl)-1-[omega-[(2-pyridylmethyl)amino]pentyl]indole]dichloroplatinum (II) complex” was tested, and the Cell no/dish [1] was 571000, the Activity [2] was 16900 and the Cell no/dish [3] was 674000. It also gave a T/C [4] of 54%, a T/C [5] of 85% and a T/C [6] of 60%. For the same compound, the Activity [7] was 15200, the T/C [8] was 101% and the Relative uterus weight [9] was 46.6 mg. For the same compound, the Relative uterus weight [10] was 16.3 mg and the Relative uterus weight [11] was 22.1 mg.
For “[5-hydroxy-3-methyl-2-(4-hydroxyphenyl)-1-[omega-[(2-pyridylmethyl)amino]hexyl]indole]dichloroplatinum (II) complex”, the T/C [12] was 92%, the Relative uterus weight [13] was 22.5 mg and the T/C [4] was 12%. It also gave a Tumor weight [14] of 195 mg, an Activity [15] of 1400 and a T/C [5] of 56%. For the same compound, the T/C [16] was 36%, the Cell no/dish [17] was 124000 and the T/C [6] was 18%. It also gave a Tumor weight [18] of 121 mg, a T/C [8] of 52% and a Cell no/dish [19] of 116000. For the same compound, the Relative uterus weight [20] was 20.2 mg, the Relative uterus weight [9] was 56.3 mg and the T/C [21] was 113%. The Activity [22] was 900 and the T/C [23] was 22%.
“[5-hydroxy-3-methyl-2-(4-hydroxyphenyl)-1-[omega-[(2-pyridylmethyl(1-ethyl))amino]hexyl]indole]dichloroplatinum (II) complex” showed a T/C [24] of 104%, a Relative uterus weight [25] of 35.7 mg and a Tumor weight [26] of 80 mg. It also gave a Relative uterus weight [27] of 20.2 mg, a Relative uterus weight [9] of 48 mg and a T/C [23] of 21%.
Compound CISPLATIN has a Tumor weight [28] of 64 mg, a T/C [29] of 76% and a T/C [30] of 12%.
In the case of `Cc1c(-c2ccc(O)cc2)n(CCCCNCc2ccccn2)c2ccc(O)cc12`, the Relative uterus weight [31] is reported as 22.1 mg, the inhibition [32] is reported as 25% and the Cell no/dish [33] is reported as 598000. For the same compound, the T/C [4] was 76%, the T/C [5] was 73% and the inhibition [34] was 4%. It also gave a Relative uterus weight [35] of 44 mg, a T/C [6] of 87% and a T/C [8] of 96%. For the same compound, the Cell no/dish [36] was 452000, the Relative uterus weight [37] was 52.2 mg and the Activity [38] was 37800. The Activity [39] was 33100 and the Relative uterus weight [40] was 15 mg.
